# Source: ChEMBL document CHEMBL4715745, “Synthesis and biological evaluation of novel FK228 analogues as potential isoform selective HDAC inhibitors” (Eur J Med Chem, 2016)
# System: DMS-273
# Experiment: Growth inhibition of human DMS-273 cells measured after 48 hrs by sulforhodamine B assay
# Format: functional
# Details: not given
# How it was run: (§1)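 Panel of 39 human cancer cell lines tested at the Japanese Foundation for Cancer Research. Five concentrations per compound, spanning 10⁻¹¹–10⁻⁷ M, 10⁻¹⁰–10⁻⁶ M or 10⁻⁸–10⁻⁴ M, were used to build dose-response curves. GI₅₀ is the concentration giving 50% growth inhibition relative to control.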
row,SMILES,GI50 [µM]
1,CC(C)[C@H]1NC(=O)C[C@H]2/C=C/CCSSC[C@@H](NC1=O)C(=O)N[C@@H](C)C(=O)NCC(=O)O2,47

# System: DMS-114
# Experiment: Growth inhibition of human DMS-114 cells measured after 48 hrs by sulforhodamine B assay
# Format: functional
# Details: not given
# How it was run: as §1
row,SMILES,GI50 [µM]
1,CC(C)[C@H]1NC(=O)C[C@H]2/C=C/CCSSC[C@@H](NC1=O)C(=O)N[C@@H](C)C(=O)NCC(=O)O2,15

# System: MCF7
# Experiment: Growth inhibition of human MCF7 cells measured after 48 hrs by sulforhodamine B assay
# Format: functional
# Details: not given
# How it was run: as §1
row,SMILES,GI50 [µM]
1,CC(C)[C@H]1NC(=O)C[C@H]2/C=C/CCSSC[C@@H](NC1=O)C(=O)N[C@@H](C)C(=O)NCC(=O)O2,17

# System: U-251
# Experiment: Growth inhibition of human U-251 cells measured after 48 hrs by sulforhodamine B assay
# Format: functional
# Details: not given
# How it was run: as §1
row,SMILES,GI50 [µM]
1,CC(C)[C@H]1NC(=O)C[C@H]2/C=C/CCSSC[C@@H](NC1=O)C(=O)N[C@@H](C)C(=O)NCC(=O)O2,17

# System: MKN-7
# Experiment: Growth inhibition of human MKN-7 cells measured after 48 hrs by sulforhodamine B assay
# Format: functional
# Details: not given
# How it was run: as §1
row,SMILES,GI50 [µM]
1,CC(C)[C@H]1NC(=O)C[C@H]2/C=C/CCSSC[C@@H](NC1=O)C(=O)N[C@@H](C)C(=O)NCC(=O)O2,43

# System: SK-OV-3
# Experiment: Growth inhibition of human SK-OV-3 cells measured after 48 hrs by sulforhodamine B assay
# Format: functional
# Details: not given
# How it was run: as §1
row,SMILES,GI50 [µM]
1,CC(C)[C@H]1NC(=O)C[C@H]2/C=C/CCSSC[C@@H](NC1=O)C(=O)N[C@@H](C)C(=O)NCC(=O)O2,16

# System: MKN-1
# Experiment: Growth inhibition of human MKN-1 cells measured after 48 hrs by sulforhodamine B assay
# Format: functional
# Details: not given
# How it was run: as §1
row,SMILES,GI50 [µM]
1,CC(C)[C@H]1NC(=O)C[C@H]2/C=C/CCSSC[C@@H](NC1=O)C(=O)N[C@@H](C)C(=O)NCC(=O)O2,14

# System: NCI-H23
# Experiment: Growth inhibition of human NCI-H23 cells measured after 48 hrs by sulforhodamine B assay
# Format: functional
# Details: not given
# How it was run: as §1
row,SMILES,GI50 [µM]
1,CC(C)[C@H]1NC(=O)C[C@H]2/C=C/CCSSC[C@@H](NC1=O)C(=O)N[C@@H](C)C(=O)NCC(=O)O2,27

# System: SF-268
# Experiment: Growth inhibition of human SF-268 cells measured after 48 hrs by sulforhodamine B assay
# Format: functional
# Details: not given
# How it was run: as §1
row,SMILES,GI50 [µM]
1,CC(C)[C@H]1NC(=O)C[C@H]2/C=C/CCSSC[C@@H](NC1=O)C(=O)N[C@@H](C)C(=O)NCC(=O)O2,17

# Biological target: Histone deacetylase 1 (Homo sapiens, UniProt Q13547)
# Sequence (Q13547 whole entry): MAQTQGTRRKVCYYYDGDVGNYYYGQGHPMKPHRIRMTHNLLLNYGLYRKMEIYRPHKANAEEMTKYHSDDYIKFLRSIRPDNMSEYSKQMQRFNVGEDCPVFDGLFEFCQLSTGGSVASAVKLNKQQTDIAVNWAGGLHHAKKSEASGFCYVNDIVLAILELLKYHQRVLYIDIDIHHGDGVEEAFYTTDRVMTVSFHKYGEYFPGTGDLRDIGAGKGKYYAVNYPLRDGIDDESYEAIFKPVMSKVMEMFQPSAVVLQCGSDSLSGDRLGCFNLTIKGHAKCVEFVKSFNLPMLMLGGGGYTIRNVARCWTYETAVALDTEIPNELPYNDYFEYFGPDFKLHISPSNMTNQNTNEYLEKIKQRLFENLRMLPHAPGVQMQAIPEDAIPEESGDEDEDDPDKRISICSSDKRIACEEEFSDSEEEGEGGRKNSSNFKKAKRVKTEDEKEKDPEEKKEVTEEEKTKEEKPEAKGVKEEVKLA
# Experiment: Inhibition of human HDAC1 expressed in 293T cells using Ac-KGLGK(Ac)-MCA as substrate incubated for 30 mins in presence of 0.1 mM DTT by fluorescence plate reader assay
# Set-up: species or system HEK293T
# Details: not given
row,SMILES,IC50 [µM]
1,CC(C)[C@H]1NC(=O)C[C@H]2/C=C/CCSSC[C@@H](NC1=O)C(=O)N[C@@H](C)C(=O)NCC(=O)O2,0.184

# System: HCT-15
# Experiment: Growth inhibition of human HCT-15 cells measured after 48 hrs by sulforhodamine B assay
# Format: functional
# Details: not given
# How it was run: as §1
row,SMILES,GI50 [µM]
1,CC(C)[C@H]1NC(=O)C[C@H]2/C=C/CCSSC[C@@H](NC1=O)C(=O)N[C@@H](C)C(=O)NCC(=O)O2,100

# System: St-4
# Experiment: Growth inhibition of human St-4 cells measured after 48 hrs by sulforhodamine B assay
# Format: functional
# Details: not given
# How it was run: as §1
row,SMILES,GI50 [µM]
1,CC(C)[C@H]1NC(=O)C[C@H]2/C=C/CCSSC[C@@H](NC1=O)C(=O)N[C@@H](C)C(=O)NCC(=O)O2,62

# System: SNB-75
# Experiment: Growth inhibition of human SNB-75 cells measured after 48 hrs by sulforhodamine B assay
# Format: functional
# Details: not given
# How it was run: as §1
row,SMILES,GI50 [µM]
1,CC(C)[C@H]1NC(=O)C[C@H]2/C=C/CCSSC[C@@H](NC1=O)C(=O)N[C@@H](C)C(=O)NCC(=O)O2,14

# System: LOX IMVI
# Experiment: Growth inhibition of human LOX IMVI cells measured after 48 hrs by sulforhodamine B assay
# Format: functional
# Details: not given
# How it was run: as §1
row,SMILES,GI50 [µM]
1,CC(C)[C@H]1NC(=O)C[C@H]2/C=C/CCSSC[C@@H](NC1=O)C(=O)N[C@@H](C)C(=O)NCC(=O)O2,4.5

# Biological target: T1, Protein deacetylase HDAC6 (Mus musculus, UniProt Q9Z2V5)
# T1 sequence (Q9Z2V5 whole entry): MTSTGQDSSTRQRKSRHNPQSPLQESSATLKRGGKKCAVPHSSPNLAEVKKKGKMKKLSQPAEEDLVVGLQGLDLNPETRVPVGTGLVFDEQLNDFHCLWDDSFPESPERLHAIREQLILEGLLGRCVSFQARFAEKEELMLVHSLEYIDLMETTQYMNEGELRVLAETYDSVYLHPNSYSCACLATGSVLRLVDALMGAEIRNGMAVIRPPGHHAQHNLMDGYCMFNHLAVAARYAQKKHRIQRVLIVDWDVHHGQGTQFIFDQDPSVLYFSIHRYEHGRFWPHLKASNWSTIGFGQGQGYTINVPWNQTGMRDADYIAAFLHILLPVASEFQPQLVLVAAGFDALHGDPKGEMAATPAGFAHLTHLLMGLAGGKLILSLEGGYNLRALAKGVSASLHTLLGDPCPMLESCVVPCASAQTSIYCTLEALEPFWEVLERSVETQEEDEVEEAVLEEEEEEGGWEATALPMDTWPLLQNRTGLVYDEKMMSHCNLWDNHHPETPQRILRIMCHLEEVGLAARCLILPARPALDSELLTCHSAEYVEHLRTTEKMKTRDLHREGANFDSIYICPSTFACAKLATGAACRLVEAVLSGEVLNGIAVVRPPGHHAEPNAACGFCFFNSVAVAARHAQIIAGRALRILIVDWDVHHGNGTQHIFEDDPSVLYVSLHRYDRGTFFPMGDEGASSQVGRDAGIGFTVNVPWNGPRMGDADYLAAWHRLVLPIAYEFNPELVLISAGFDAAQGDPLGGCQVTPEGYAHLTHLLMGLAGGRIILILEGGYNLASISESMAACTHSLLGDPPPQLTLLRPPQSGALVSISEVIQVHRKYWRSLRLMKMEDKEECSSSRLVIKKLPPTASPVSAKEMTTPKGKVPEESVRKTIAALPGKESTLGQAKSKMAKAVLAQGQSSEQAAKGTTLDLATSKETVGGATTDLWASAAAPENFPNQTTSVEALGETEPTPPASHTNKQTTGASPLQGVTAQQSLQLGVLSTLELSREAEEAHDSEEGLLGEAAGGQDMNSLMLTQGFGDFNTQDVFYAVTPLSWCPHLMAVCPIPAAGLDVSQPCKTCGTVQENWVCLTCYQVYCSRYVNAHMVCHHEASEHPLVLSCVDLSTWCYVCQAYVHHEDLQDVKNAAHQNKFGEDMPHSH
# Experiment: Inhibition of mouse HDAC6 expressed in 293T cells using Ac-KGLGK(Ac)-MCA as substrate incubated for 30 mins in presence of 0.1 mM DTT by fluorescence plate reader assay
# Set-up: species or system HEK293T
# Details: not given
# How it was run: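 HDAC enzyme assay run in the presence of 0.1 mM dithiothreitol (DTT); IC₅₀ determined.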
row,SMILES,IC50 [µM]
1,CC(C)[C@H]1NC(=O)C[C@H]2/C=C/CCSSC[C@@H](NC1=O)C(=O)N[C@@H](C)C(=O)NCC(=O)O2,1.02

# System: not listed separately
# Experiment: Selectivity index, ratio of IC50 for mouse HDAC6 expressed in 293T cells to IC50 for human HDAC1 expressed in 293T cells using Ac-KGLGK(Ac)-MCA as substrate incubated for 30 mins in presence of 0.1 mM DTT by fluorescence plate reader assay
# Details: 0.5 h
# How it was run: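 Ratio of HDAC6 IC₅₀ to HDAC1 IC₅₀, taken as selectivity for class I HDAC1 over class II HDAC6. Both enzyme assays were run in the presence of 0.1 mM DTT.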
row,SMILES,Ratio IC50
1,CC(C)[C@H]1NC(=O)C[C@H]2/C=C/CCSSC[C@@H](NC1=O)C(=O)N[C@@H](C)C(=O)NCC(=O)O2,6

# System: NCI-H460
# Experiment: Growth inhibition of human NCI-H460 cells measured after 48 hrs by sulforhodamine B assay
# Format: functional
# Details: not given
# How it was run: as §1
row,SMILES,GI50 [µM]
1,CC(C)[C@H]1NC(=O)C[C@H]2/C=C/CCSSC[C@@H](NC1=O)C(=O)N[C@@H](C)C(=O)NCC(=O)O2,43

# System: DU-145
# Experiment: Growth inhibition of human DU-145 cells measured after 48 hrs by sulforhodamine B assay
# Format: functional
# Details: not given
# How it was run: as §1
row,SMILES,GI50 [µM]
1,CC(C)[C@H]1NC(=O)C[C@H]2/C=C/CCSSC[C@@H](NC1=O)C(=O)N[C@@H](C)C(=O)NCC(=O)O2,15

# System: OVCAR-8
# Experiment: Growth inhibition of human OVCAR-8 cells measured after 48 hrs by sulforhodamine B assay
# Format: functional
# Details: not given
# How it was run: as §1
row,SMILES,GI50 [µM]
1,CC(C)[C@H]1NC(=O)C[C@H]2/C=C/CCSSC[C@@H](NC1=O)C(=O)N[C@@H](C)C(=O)NCC(=O)O2,31

# System: NCI-H522
# Experiment: Growth inhibition of human NCI-H522 cells measured after 48 hrs by sulforhodamine B assay
# Format: functional
# Details: not given
# How it was run: as §1
row,SMILES,GI50 [µM]
1,CC(C)[C@H]1NC(=O)C[C@H]2/C=C/CCSSC[C@@H](NC1=O)C(=O)N[C@@H](C)C(=O)NCC(=O)O2,1.7

# System: KM12
# Experiment: Growth inhibition of human KM12 cells measured after 48 hrs by sulforhodamine B assay
# Format: functional
# Details: not given
# How it was run: as §1
row,SMILES,GI50 [µM]
1,CC(C)[C@H]1NC(=O)C[C@H]2/C=C/CCSSC[C@@H](NC1=O)C(=O)N[C@@H](C)C(=O)NCC(=O)O2,15
